# SR-BI uptake up: enhances SR-BI lipid uptake from DiI-HDL; CHO ldlA[mSR-BI] cells, DiI-HDL uptake fluorescence, 3 h; 100 = double the neutral-control signal; activation, % at 12.5 µM; actives 0.096% (n = 320,000); AID 504775;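 active = mean replicate activation of at least 60% and every replicate at or above 60%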;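 also: 0% = median plate neutral-control signal and 100% = twice that signal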
#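 material = CHO ldlA[mSR-BI] cells | medium = Ham's F12 with 0.5% BSA, HEPES 25 mM, pH 7.4 | reagent = fluorescent DiI-HDL, 10 µg/mL final | compound dosing = single-point compound dose | incubation = 3 h, 37 °C | measured by = bottom-read fluorescence, 550/595 nm | measure = HDL uptake via cellular fluorescence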
# CDK5 inh: CDK5/p35 (human) kinase inhibition; AID 488839; Recombinant CDK5/p35, ADP-Glo luminescence, 60 min; inhibition, % at 10 µM; Q00535+Q15078; actives 0.01% (n = 330,000);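 active = highest replicate inhibition of at least 50% and at least 75% of replicates reaching 50%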;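 also: plate controls were DMSO neutral control for no effect and GW8510 at 10 µM for full effect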
# PKA-R1A activ: PKA-R1A complex activation; PKA-R1A dissociation, Cy5-IP20 fluorescence polarization; scaled: DMSO 0%, 113 µM cGMP 100%; AID 504707; P00514+P68181; actives 0.083% (n = 340,000); activation, % at 11.4 µM;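 active = percent activation above the mean of all tested compounds plus 3 SD, cut at about 19% in these data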;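 also: higher means more PKAc released from R1A so a rise in polarization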
# PKA-R2B activ: activators of human PKA-R2B complex | P22694+P31323 | PKA-R2B holoenzyme dissociation, Cy5-IP20 fluorescence polarization; R2B truncated from residue 108, S112A mutant; 0% DMSO only, 100% 113 µM cGMP | activation, % at 11.4 µM | actives 0.079% (n = 340,000) | AID 504700;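 active = activation above a cutoff set at the mean over all compounds plus 3 SD, cut at about 18% in these data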;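 also: higher means more holoenzyme dissociation and a rise in polarization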
# SR-BI HDL uptake: blocks mouse SR-BI lipid uptake from DiI-HDL; Q61009; ldlA[mSR-BI] CHO cells, DiI-HDL uptake fluorescence, 3 h; inhibition, % at 12.5 µM; AID 488896; actives 0.96% (n = 320,000);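 active = mean replicate inhibition of at least 70% and a set share of replicates each scoring 70 or more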;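 also: 0% = median of neutral control wells and 100% = median of positive control wells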
# dFosB act: enhances mouse delta FosB homodimer DNA binding. P13346. activation, % at 25 µM. purified delta FosB, TAMRA-CDK5 oligo fluorescence polarization; percent of positive-control signal above neutral wells. AID 493131. actives 0.99% (n = 340,000);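 active = mean activation above about 17%, with every replicate also reaching it, limit read from the data, passing the limit was not always enough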
# Target sequence (P13346 whole entry, looked up): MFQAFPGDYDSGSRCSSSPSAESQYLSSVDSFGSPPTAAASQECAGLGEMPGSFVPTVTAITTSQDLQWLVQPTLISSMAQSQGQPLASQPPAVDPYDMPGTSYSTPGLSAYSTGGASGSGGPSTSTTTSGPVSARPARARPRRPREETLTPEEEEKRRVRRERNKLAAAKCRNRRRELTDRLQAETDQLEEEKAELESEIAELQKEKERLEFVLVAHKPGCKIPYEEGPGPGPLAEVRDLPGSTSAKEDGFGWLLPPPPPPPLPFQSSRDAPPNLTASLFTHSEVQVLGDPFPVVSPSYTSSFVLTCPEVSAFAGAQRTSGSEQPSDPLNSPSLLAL
# * = called active by the depositor; ? = inconclusive; nt = no result given. An excerpt weighted towards active compounds, which were near 2.1% of everything screened.
SMILES,SR-BI uptake up,CDK5 inh,PKA-R1A activ,PKA-R2B activ,SR-BI HDL uptake,dFosB act
CC(OC(=O)Cc1n[nH]c(=O)c2ccccc12)C(=O)Nc1ccc(F)cc1Cl (stereo not drawn),-10,-2,0,-7,10,7
CC(=O)Nc1ccc(S(=O)(=O)Oc2cccc(/C=C3\SC(N)=NC3=O)c2)cc1,2,0,-14,-5,-2,33*
CCCC(C)C(=O)Nc1nc(C)c(-c2csc(Nc3ccc(Cl)cc3)n2)s1 (stereo not drawn),-85,2,-11,-7,85*,-2
O=C(Nc1ccc(-c2nc3ccccc3o2)cc1)c1ccc2c(c1)OCO2,-68,0,-12,-15,68,?
Cc1ccc(CNC(=O)C2CCN(S(=O)(=O)c3cccc4nonc34)CC2)cc1,5,-1,0,-12,-5,21*
CN(C)C(=O)N1CCN(C(=O)N2CCOCC2)CC1,75*,-1,2,-3,-75,-11
NNC(=O)c1oc2nc(-c3ccccc3)cc(-c3ccccc3)c2c1N,-98,2,4,-4,98*,-8
Clc1ccc(OCCOCCN2CCCCC2)c(Br)c1,-5,0,19*,7,5,-1
CCOc1ccc(C(=O)Nc2cccc(-c3cc4ccccc4oc3=O)c2)cc1[N+](=O)[O-],-80,1,1,-1,80*,5
O=C(Oc1ccc(Nc2ncnc3ccccc23)cc1)c1cccnc1,11,2,-2,2,-11,2
O=C(Nc1ccc(N2CCCC2)cc1)c1ccc(Br)cc1,-76,0,-1,4,76*,59*
O=C(Nc1cc(Cl)ccc1-n1cncn1)c1ccc([N+](=O)[O-])o1,-11,0,1,13,11,-5
CCOC(=O)c1c(C)[nH]c(C(=O)OCC(=O)NCc2ccc(OC)c(OC)c2)c1C,-27,2,-8,-7,27,5
O=C(Nc1ccccc1)c1sc2cc(C(F)(F)F)cnc2c1-c1cccs1,-71,-1,-1,-3,71*,-4
COc1ccc(/C=N/NC(=O)c2ccc(N(C)S(=O)(=O)c3ccccc3)cc2)c(OC)c1,-64,-1,3,3,64,5
CCSc1nc(-c2ccc(OC)cc2)cc(-c2ccccc2)c1C#N,-80,2,6,-8,80*,1
CC(C)CCN1CC(O)=C(c2nc(-c3ccc(Cl)cc3)cs2)C1=N,-76,0,5,6,76*,0
O=c1cc(-c2ccc(O)c(-c3c(O)cc(O)c4c(=O)cc(-c5ccc(O)cc5)oc34)c2)oc2cc(O)cc(O)c12,-48,-1,0,1,48,18*
O=C(COC(=O)c1ccncc1)Nc1cccc2ccccc12,-2,-1,-2,-12,2,-7
CC(=O)N1CCN(S(=O)(=O)c2cccc(C(=O)Nc3ccccc3N3CCCC3)c2)CC1,-10,1,-16,1,10,-5
COc1cccc(/C=N/NC(=O)N/N=C/c2cccc(OC)c2O)c1O,-83,-2,-2,5,83*,-4
O=C(CN1CCN(Cc2ccccc2)CC1)Nc1ccc(Br)cc1,10,1,-6,4,-10,3
O=C(NN=Cc1cc(Cl)ccc1[N+](=O)[O-])c1cccc2ccccc12,-40,2,0,-13,40,-4
O=C(NNC(=O)c1cc2cc(Br)ccc2oc1=O)c1ccc(O)cc1O,-83,1,3,0,83*,13
COc1cc(/C=C/C(=O)Nc2cc(C(F)(F)F)ccc2Cl)cc(OC)c1OC,-78,-2,-6,-12,78*,-3

# Assay outcomes (PubChem)
